Laboratory results reported in ChEMBL document CHEMBL1932992, “Synthesis and anticonvulsant activity of 1-(8-(benzyloxy)quinolin-2-yl)-6-substituted-4,6-diazaspiro[2,4]heptane-5,7-diones” (Eur J Med Chem, 2012).
Calls of active or inactive are those of the source.

Assays:
[1] = Neurotoxicity in ip dosed Kunming mouse assessed as minimal motor impairment after 0.5 hrs by rotarod test; format: toxicity, organism-based; details: in vivo
Mus musculus [2] = assay: Anticonvulsant activity in Kunming mouse assessed as protection against subcutaneous pentylenetetrazole-induced seizure at 300 mg/kg, ip after 4 hrs; format: functional, organism-based; set-up: dose 300 mg/kg
Summary of the method: (§1)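 Male Kunming mice (20 ± 2.0 g) were given ip doses of 30, 100 or 300 mg/kg in 0.5% methylcellulose, one to four mice per dose. They were then challenged with subcutaneous pentylenetetrazole dissolved in 0.9% saline at 0.5 h and 4.0 h. Protection was the absence of even a threshold seizure (a single clonic spasm lasting at least 5 s). The value is the minimal dose active in half or more of the mice.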

Mus musculus [3] = assay: Anticonvulsant activity in Kunming mouse assessed as protection against maximal electroshock-induced seizure at 300 mg/kg, ip after 0.5 hrs; format: functional, organism-based; set-up: dose 300 mg/kg
Summary of the method: (§2)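 Male Kunming mice (20 ± 2.0 g) received ip 30, 100 or 300 mg/kg as a suspension in 0.5% methylcellulose, one to four mice per dose. At 0.5 h and 4.0 h, a 60-Hz, 50-mA current was applied for 0.25 s via corneal electrodes. Protection meant no hindlimb tonic extension. The value is the minimal dose protecting half or more of the mice.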

Mus musculus [4] = assay: Anticonvulsant activity in ip dosed Kunming mouse assessed as protection against maximal electroshock-induced seizure after 4 hrs; format: functional; details: read-out: MED; summary of the method: as §2
Mus musculus [5] = assay: Anticonvulsant activity in Kunming mouse assessed as protection against subcutaneous pentylenetetrazole-induced seizure at 300 mg/kg, ip after 0.5 hrs; format: functional, organism-based; set-up: dose 300 mg/kg; summary of the method: as §1
Mus musculus [6] = assay: Neurotoxicity in Kunming mouse assessed as minimal motor impairment at 300 mg/kg, ip after 4 hrs by rotarod test; format: toxicity, organism-based; set-up: dose 300 mg/kg, route intraperitoneal; details: in vivo
Summary of the method: (§3)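 Rotorod screen in trained male Kunming mice dosed ip at 30, 100 or 300 mg/kg in 0.5% methylcellulose, read at 0.5 h and 4.0 h. Mice were placed on a knurled rod 1 in. in diameter turning at 6 rpm. Impairment was failure to stay on the rod for at least 1 min in each of four trials. The value is the minimal dose affecting half or more of the mice.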

Mus musculus [7] = assay: Anticonvulsant activity in Kunming mouse assessed as protection against maximal electroshock-induced seizure at 300 mg/kg, ip after 4 hrs; format: functional, organism-based; set-up: dose 300 mg/kg; summary of the method: as §2
Mus musculus [8] = assay: Anticonvulsant activity in ip dosed Kunming mouse assessed as protection against subcutaneous pentylenetetrazole-induced seizure after 0.5 hrs; format: functional; details: read-out: MED; summary of the method: as §1
Mus musculus [9] = assay: Anticonvulsant activity in ip dosed Kunming mouse assessed as protection against maximal electroshock-induced seizure after 0.5 hrs; format: functional; details: read-out: MED; summary of the method: as §2
Mus musculus [10] = assay: Anticonvulsant activity in ip dosed Kunming mouse assessed as protection against subcutaneous pentylenetetrazole-induced seizure after 4 hrs; format: functional; details: read-out: MED; summary of the method: as §1
Mus musculus [11] = assay: Neurotoxicity in Kunming mouse assessed as minimal motor impairment at 300 mg/kg, ip after 0.5 hrs by rotarod test; format: toxicity, organism-based; set-up: dose 300 mg/kg, route intraperitoneal; details: in vivo; summary of the method: as §3
Mus musculus [12] = assay: Anticonvulsant activity in ip dosed Kunming mouse assessed as protection against maximal electroshock-induced seizure; format: functional
Mus musculus [13] = assay: Protective index, ratio of TD50 for ip dosed Kunming mouse to ED50 for ip dosed Kunming mouse by maximal electroshock seizure test; format: functional
Mus musculus [14] = assay: Protective index, ratio of TD50 for ip dosed Kunming mouse to ED50 for ip dosed Kunming mouse by subcutaneous pentylenetetrazole induced seizure test; format: functional
Mus musculus [15] = assay: Anticonvulsant activity in ip dosed Kunming mouse assessed as protection against subcutaneous pentylenetetrazole-induced seizure; format: functional
Summary of the method: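 Median effective dose in male Kunming mice, groups of 10, given a range of ip doses until at least three points fell between 10–90% seizure protection.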

Structure (SMILES) | Activity (Mus musculus [2]) | minimal effective dose (Mus musculus [4]) | Activity (Mus musculus [5]) | Activity (Mus musculus [6]) | Activity (Mus musculus [7]) | minimal effective dose (Mus musculus [8]) | minimal effective dose (Mus musculus [9]) | Activity (Mus musculus [11]) | other results
O=C1NC2(CC2c2ccc3cccc(OCc4ccccc4)c3n2)C(=O)N1c1ccccc1 (racemic) | inactive | 300 mg/kg | inactive |  |  |  |  |  | MTD at 0.5 h [1]: 300 mg/kg; Activity (Mus musculus [3]): inactive
O=C1NC(=O)C2(CC2c2ccc3cccc(OCc4ccccc4)c3n2)N1 (racemic) | inactive |  |  | Non-toxic | inactive | 300 mg/kg | 300 mg/kg |  | MTD at 0.5 h [1]: 300 mg/kg
CN1C(=O)NC2(CC2c2ccc3cccc(OCc4ccccc4)c3n2)C1=O (racemic) |  |  | inactive |  | inactive |  | 100 mg/kg | Non-toxic | minimal effective dose (Mus musculus [10]): 300 mg/kg
CCCCN1C(=O)NC2(CC2c2ccc3cccc(OCc4ccccc4)c3n2)C1=O (racemic) |  |  | inactive | Non-toxic | inactive |  | 300 mg/kg | Non-toxic | minimal effective dose (Mus musculus [10]): 300 mg/kg
CC(C)N1C(=O)NC2(CC2c2ccc3cccc(OCc4ccccc4)c3n2)C1=O (racemic) | inactive | 100 mg/kg |  | Non-toxic |  | 100 mg/kg | 300 mg/kg | Non-toxic | 
CCC(CO)N1C(=O)NC2(CC2c2ccc3cccc(OCc4ccccc4)c3n2)C1=O (racemic) |  | 30 mg/kg |  | Non-toxic |  | 100 mg/kg | 30 mg/kg | Non-toxic | TD50 at 0.5 h [1]: 365 mg/kg; ED50 (Mus musculus [12]): 8.6 mg/kg; minimal effective dose (Mus musculus [10]): 300 mg/kg; Ratio TD50/ED50 (Mus musculus [13]): 26.8; Ratio TD50/ED50 (Mus musculus [14]): 1.7; ED50 (Mus musculus [15]): 212 mg/kg
O=C1NC2(CC2c2ccc3cccc(OCc4ccccc4)c3n2)C(=O)N1C1CCCCC1 (racemic) | inactive | 300 mg/kg |  |  |  | 300 mg/kg | 300 mg/kg | Non-toxic | 
O=C1NC2(CC2c2ccc3cccc(OCc4ccccc4)c3n2)C(=O)N1Cc1ccccc1 (racemic) | inactive | 300 mg/kg |  |  |  | 300 mg/kg |  | Non-toxic | Activity (Mus musculus [3]): inactive
Cc1ccc(N2C(=O)NC3(CC3c3ccc4cccc(OCc5ccccc5)c4n3)C2=O)cc1 (racemic) | inactive |  | inactive |  | inactive |  | 100 mg/kg | Non-toxic | 
COc1ccc(N2C(=O)NC3(CC3c3ccc4cccc(OCc5ccccc5)c4n3)C2=O)cc1 (racemic) | inactive | 100 mg/kg |  | Non-toxic |  | 300 mg/kg | 30 mg/kg | Non-toxic | TD50 at 0.5 h [1]: 433 mg/kg; ED50 (Mus musculus [12]): 19.5 mg/kg; Ratio TD50/ED50 (Mus musculus [13]): 22.2; Ratio TD50/ED50 (Mus musculus [14]): 1.6; ED50 (Mus musculus [15]): 279 mg/kg
O=C1NC2(CC2c2ccc3cccc(OCc4ccccc4)c3n2)C(=O)N1c1ccc([N+](=O)[O-])cc1 (racemic) | inactive | 300 mg/kg |  | Non-toxic |  | 300 mg/kg |  | Non-toxic | Activity (Mus musculus [3]): inactive
O=C1NC2(CC2c2ccc3cccc(OCc4ccccc4)c3n2)C(=O)N1c1ccc(F)cc1 (racemic) | inactive |  | inactive |  | inactive |  | 300 mg/kg | Non-toxic | 
O=C1NC2(CC2c2ccc3cccc(OCc4ccccc4)c3n2)C(=O)N1c1ccc(C(F)(F)F)cc1 (racemic) |  | 300 mg/kg | inactive |  |  |  | 300 mg/kg | Non-toxic | minimal effective dose (Mus musculus [10]): 300 mg/kg
O=C1NC2(CC2c2ccc3cccc(OCc4ccccc4)c3n2)C(=O)N1c1ccc(Cl)cc1 (racemic) | inactive |  | inactive |  | inactive |  | 300 mg/kg |  | MTD at 0.5 h [1]: 100 mg/kg
O=C1NC2(CC2c2ccc3cccc(OCc4ccccc4)c3n2)C(=O)N1c1ccc(Br)cc1 (racemic) | inactive | 300 mg/kg | inactive |  |  |  |  |  | MTD at 0.5 h [1]: 100 mg/kg; Activity (Mus musculus [3]): inactive
O=C1NC2(CC2c2ccc3cccc(OCc4ccccc4)c3n2)C(=O)N1c1cc(Cl)cc(Cl)c1 (racemic) | inactive |  |  | Non-toxic | inactive | 300 mg/kg |  |  | MTD at 0.5 h [1]: 300 mg/kg; Activity (Mus musculus [3]): inactive
NC(=O)N1c2ccccc2C=Cc2ccccc21 [CARBAMAZEPINE] |  |  |  |  |  |  |  |  | ED50 (Mus musculus [12]): 8.8 mg/kg; ED50 (Mus musculus [15]): > 100 mg/kg
CCC1(C)CC(=O)NC1=O (stereo not drawn) [ETHOSUXIMIDE] |  |  |  | Non-toxic | inactive | 100 mg/kg |  | Non-toxic | minimal effective dose (Mus musculus [10]): 300 mg/kg; Activity (Mus musculus [3]): inactive
CCC1(c2ccccc2)C(=O)NC(=O)NC1=O [PHENOBARBITAL] |  |  |  |  |  |  |  |  | ED50 (Mus musculus [12]): 21.8 mg/kg; ED50 (Mus musculus [15]): 13.2 mg/kg
O=C1NC(=O)C(c2ccccc2)(c2ccccc2)N1 [PHENYTOIN] | inactive | 30 mg/kg | inactive |  |  |  | 30 mg/kg |  | ED50 (Mus musculus [15]): > 300 mg/kg
CCCC(CCC)C(=O)[O-].[Na+] [VALPROATE SODIUM] |  |  |  |  |  |  |  |  | ED50 (Mus musculus [15]): 149 mg/kg
